High-throughput results from PubChem.
An excerpt weighted towards active compounds, which were near 2.7% of everything screened.
TCR-CD3 inh – inhibitors of human TCR-CD3 interaction, primary screen, biochemical, fluorescence, TAMRA-labeled TCR probe. T-cell receptor (TCR). inhibition, % at 9.4 µM. 0.37% of 360,000 active; in the data active = inhibition above about 19%;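 note: recombinant mutant TCR 2C K166C tagged with TAMRA read by polarization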
PRMT1 inh – PRMT1 methyltransferase inhibitors, primary screen, biochemical, fluorescence polarization | inhibition, % at 2.79 µM | 1.3% of 370,000 active | recombinant PRMT1, activity-based probe fluorescence polarization | Protein arginine N-methyltransferase 1 (Homo sapiens), Q99873;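 active = inhibition above about 21% made by adding two undisclosed values, limit read from the data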
SIAE primary – human SIAE inhibitors, primary screen, biochemical, fluorescence polarization, FP-Rh probe, 1536-well HTS; Sialate O-acetylesterase (Homo sapiens), Q9HAT2; SIAE FP-Rh probe binding; inhibition, % at 9.66 µM; 0.69% of 370,000 active;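 active = inhibition above a cutoff: mean of compounds within the control limits plus 3 SD of those, cut at about 17% in these data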
HTRA1 inh – HTRA1 serine protease inhibitors, primary screen, biochemical, fluorescence polarization, HTS; Q92743; AID 504803, 2011; inhibition, % at 5.96 µM; 0.5% of 340,000 active; recombinant HTRA1, FP-rhodamine activity-based probe; in the data active = inhibition above about 36%
ABHD4 inh – ABHD4 inhibitors, primary screen, biochemical, fluorescence polarization, mouse | purified mABHD4, FP-Rh probe fluorescence polarization | 0.54% of 370,000 active | (Lyso)-N-acylphosphatidylethanolamine lipase (Mus musculus), Q8VD66 | inhibition, % at 8.92 µM;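 active = inhibition exceeding the mean over every tested compound plus 3 SD, cut at about 30% in these data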
Target sequence (Q8VD66 whole entry, looked up): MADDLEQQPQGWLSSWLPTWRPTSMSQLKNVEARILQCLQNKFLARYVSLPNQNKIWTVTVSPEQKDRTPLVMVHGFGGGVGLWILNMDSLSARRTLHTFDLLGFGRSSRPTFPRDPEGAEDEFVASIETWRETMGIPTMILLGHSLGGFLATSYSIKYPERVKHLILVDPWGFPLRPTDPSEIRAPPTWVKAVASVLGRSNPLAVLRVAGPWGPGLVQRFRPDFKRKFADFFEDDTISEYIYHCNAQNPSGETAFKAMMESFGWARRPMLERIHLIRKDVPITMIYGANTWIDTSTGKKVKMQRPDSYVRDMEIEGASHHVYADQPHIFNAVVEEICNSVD
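Assay system: wild-type mouse ABHD4 protein; compound: single nominal dose of 8.92 µM, 0.89% DMSO final; schedule: 45 min + 60 min at 25 °C; measured by: FP readout, ex 525 nm / em 598 nm; evaluation: % inhibition of FP-Rh probe binding versus controls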
SIAE confirm – human SIAE inhibitors, retest, confirmation, biochemical, fluorescence polarization, FP-Rh probe, triplicate; shares compounds with SIAE primary; SIAE FP-Rh activity-based probe; inhibition, % at 9.66 µM; 13% of 2,300 active; AID 1117263, 2014;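 active = mean inhibition of the replicates above the hit cutoff set in the primary screen, cut at about 17% in these data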;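 note: inhibitors lower polarization as more probe stays unbound to SIAE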
Each line names hits and unclear results; the compound was inactive in the other large screens (follow-up assays come after a bar, where shown).

CC(=O)N1c2cc(S(=O)(=O)Nc3c(C)n(C)n(-c4ccccc4)c3=O)c(Br)cc2CC1C (stereo not given)	none (no result: TCR-CD3 inh, HTRA1 inh)
CCC(Oc1ccc(C)c(C)c1)C(=O)N1CCCN(C)CC1 (stereo not given)	none
CN(C)CCN(C(=O)C1CCN(S(=O)(=O)c2cccs2)CC1)c1nc2c(F)cccc2s1	SIAE primary 19 | SIAE confirm inactive
C=CCn1c(Cc2ccccc2)n[nH]c1=S	none
S=C(Nc1cccc2ccccc12)Nc1cccc2ccccc12	none
Cc1nc2c(ccc3nc(NC(=O)c4ccc5c(c4)OCCO5)sc32)s1	none
CCN(CC)c1ccc(/C=N/NC(=O)c2nnn(-c3nonc3N)c2-c2ccc(C)cc2)cc1	SIAE primary 25 | SIAE confirm inactive
CCOc1cc(N2CCOCC2)c(OCC)cc1NC(=O)c1ccc(NC(C)=O)cc1	SIAE primary 23 | SIAE confirm inactive
COc1ccc(NS(=O)(=O)c2cc(N)ccc2N2CCCCC2)cc1	none
Cc1ccc(F)c(NC(=S)Nc2cccc3ccccc23)c1	SIAE primary 17.8 | SIAE confirm inactive
O=C(O)c1ccc(-c2cccc(Cl)c2)o1	SIAE primary 18 | SIAE confirm inactive
Nc1ccc(C(=O)O)cc1S(=O)(=O)O	SIAE primary 25 | SIAE confirm inactive
CCN(CC)C(=O)C1=C(C)N(CCCOC)C(=O)C(CC(=O)NCc2ccco2)C1 (stereo not given)	none
CC(=O)N/C(=C\c1ccccc1)C(=O)OCC(=O)Nc1ccc(C)c(S(=O)(=O)N(C)C)c1	SIAE primary 21 | SIAE confirm inactive
c1cc2c3c(cccc3c1)NC1(CCCCC1)N2	SIAE primary 30 | SIAE confirm inactive
N=C(N)CCCOc1ccccc1-c1ccccc1	SIAE primary 20 | SIAE confirm inactive
COc1ccc(OC)c(S(=O)(=O)NC2CC(=O)N(c3cccc(F)c3)C2)c1 (stereo not given)	none
COc1cccc(/C=N/Nc2nc3ccccc3[nH]2)c1OC	none
COc1ccc(C)cc1NC(=O)COC(=O)Cc1c[nH]c2ccccc12	none
COc1ccc(NC(=O)c2ccc3c(c2)NC(=O)CS3)cc1S(=O)(=O)Nc1ccc(Br)cc1	none
O=C(c1ccc(Cn2c(=S)[nH]c3ccccc3c2=O)cc1)N1CCN(c2ccccn2)CC1	SIAE primary 23 | SIAE confirm inactive
CN(Cc1ccc2c(c1)CCCN2C)C(=O)[C@H]1O[C@@H](n2cnc3c(N)ncnc32)[C@H](O)[C@@H]1O	SIAE primary 59 (no result: HTRA1 inh) | SIAE confirm 47
COC(=O)CCCC1=CC2=CC(=O)C(C)(OC(=O)c3cccs3)C(=O)C2=CN1Cc1ccccc1 (stereo not given)	none
COc1ccc(NC(=O)c2ccc(NC(=O)CN3CCN(c4ccccc4O)CC3)cc2)cc1	none
O=C(CSc1nc(O)c(C2CCCCC2)c(=O)[nH]1)NCC1CCCO1 (stereo not given)	SIAE primary 17.2 | SIAE confirm inactive
COc1cccc(OCCn2cc(/C=N/NC(=O)c3ccncc3)c3ccccc32)c1	SIAE primary 31 | SIAE confirm inactive
CN(Cc1cccs1)C(=O)c1ccc(S(=O)(=O)N2CCCCC2)cc1	none
C[C@@H]1CN(c2ccc(N3CCNC[C@@H]3C)cc2C#N)CCN1Cc1ccccc1	SIAE primary 19.5 (no result: HTRA1 inh) | SIAE confirm inactive
COc1ccc(N2CCN(C(=O)CN3CCN(c4nc(-c5ccc(F)cc5)cs4)CC3)CC2)cc1	SIAE primary 28 | SIAE confirm inactive
Oc1ccccc1/C=N/Nc1nccnc1Cl	none
O=S(=O)(c1ccc(Cl)c(NC(=S)N/N=C/c2ccc(O)cc2)c1)N1CCOCC1	SIAE primary 18 | SIAE confirm inactive
CCOC(=O)[C@@H](NC(=O)CC[C@H]1O[C@@H](n2ccc(=O)[nH]c2=O)[C@H](O)[C@@H]1O)C(C)C	none (no result: HTRA1 inh)
C/C(=C\C(=O)c1ccccc1)Nc1ccc(N2CCOCC2)cc1	SIAE primary 18 | SIAE confirm inactive
Cc1ccc(NC(=O)CCCN2C(=O)/C(=C/C=C/c3ccccc3)SC2=S)cc1	none
COc1ccc(-n2nnc3c(=O)n(CC(=O)Nc4cc(C)on4)cnc32)cc1OC	SIAE primary 23.8 | SIAE confirm inactive
CCCSc1nc(N)nc2c1ncn2C1OC(CO)C(O)C1O (stereo not given)	none
COc1ccc(N2CCC(CNC(=S)Nc3ccc(C)cc3C)C2)cc1 (stereo not given)	none
COc1ccc(C2CC(C)(c3ccc(OC)cc3)Nc3ccccc3N2)cc1 (stereo not given)	SIAE primary 17 | SIAE confirm inactive
O=C(NCc1ccc2[nH]c3c(c2c1)CCCC3)c1ccc(S(=O)(=O)N2CCCCC2)cc1	none
COC(=O)c1ccsc1NS(C)(=O)=O	none (no result: HTRA1 inh)
CC[C@@H]1CC2=C(C(=O)OC(C)(C)O2)[C@H](c2ccc(Cl)cc2)O1	none (no result: HTRA1 inh)
Cc1ccc(NC(=O)c2ccc(S(=O)(=O)N(C)c3ccccc3)cc2)cc1S(=O)(=O)N1CCOCC1	SIAE primary 18.3 | SIAE confirm inactive
Cc1[nH]n(-c2ccc(Br)cc2)c(=O)c1/C=N/NC(=O)c1ccccc1	SIAE primary 17 | SIAE confirm inactive
CC(=O)NC1C(=O)N=C(SCC(=O)NC2CCCCC2)NC1=O (stereo not given)	none
CCCCOCC1CN(CCCC)S(=O)(=O)c2c(Oc3ccc(OC)cc3)cccc2O1 (stereo not given)	none (no result: HTRA1 inh)
Cc1ccc(OCCn2cc(/C=N/NC(=O)c3ccncc3)c3ccccc32)cc1	SIAE primary 29 | SIAE confirm inactive
CCOc1ccc(C(=O)NC(C(=O)N2CCC2)C(C)C)cc1 (stereo not given)	none
CCOCCCNC(=S)Nc1ccc2nc(N3CCOCC3)cc(C)c2c1	SIAE primary 17 | SIAE confirm inactive
O=c1[nH]c2ccccc2c(O)c1-[n+]1ccccc1	none
O=C(NCc1cc2ccccc2[nH]1)C1CCC(=O)N(CCCN2CCCC2=O)C1 (stereo not given)	none
CC1(C)Cc2c(C#N)c(N)n(-c3ccccc3)c(=S)c2CO1	none (no result: HTRA1 inh)
COc1ccc(C2C3=C(CC(C)(C)CC3=O)Oc3ncn(Cc4ccccc4)c(=N)c32)cc1 (stereo not given)	none
CN(C)c1ccc(C2SCCN2C(=O)c2ccc([N+](=O)[O-])cc2)cc1 (stereo not given)	SIAE primary 18.7 | SIAE confirm inactive
